Data as given in ChEMBL document CHEMBL2396550, “Manzamine A, a marine-derived alkaloid, inhibits accumulation of cholesterol ester in macrophages and suppresses hyperlipidemia and atherosclerosis in vivo” (Bioorg Med Chem, 2013).
The source made the active and inactive calls. The rule behind the calls is not given here.

What was measured:
MDM [1] = test: Antihyperlipidemic activity in human MDM assessed as inhibition of acetylated LDL-induced [3H]-cholesterol ester accumulation at 20 uM after 24 hrs by radioscanner analysis in presence of [3H]-oleate-conjugated BSA; type: functional
Summary of the method: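 Monocytes were isolated from healthy-volunteer blood on Ficoll, allowed to adhere for 1 h, then differentiated for 7 days into macrophages in DMEM with 10% pooled human serum. The macrophages were incubated for 24 h at 37 °C in 5% CO2 with 50 μg/mL AcLDL, 0.1 mM BSA-conjugated [3H]oleate and 20 μM sample. Cellular lipids were extracted, [3H]CE was separated by TLC, and it was quantified by radioscanner.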

[2] = target: T1, Sterol O-acyltransferase 1 (Homo sapiens, UniProt P35610); test: Inhibition of macrophage ACAT (unknown origin)
T1 sequence (P35610 whole entry): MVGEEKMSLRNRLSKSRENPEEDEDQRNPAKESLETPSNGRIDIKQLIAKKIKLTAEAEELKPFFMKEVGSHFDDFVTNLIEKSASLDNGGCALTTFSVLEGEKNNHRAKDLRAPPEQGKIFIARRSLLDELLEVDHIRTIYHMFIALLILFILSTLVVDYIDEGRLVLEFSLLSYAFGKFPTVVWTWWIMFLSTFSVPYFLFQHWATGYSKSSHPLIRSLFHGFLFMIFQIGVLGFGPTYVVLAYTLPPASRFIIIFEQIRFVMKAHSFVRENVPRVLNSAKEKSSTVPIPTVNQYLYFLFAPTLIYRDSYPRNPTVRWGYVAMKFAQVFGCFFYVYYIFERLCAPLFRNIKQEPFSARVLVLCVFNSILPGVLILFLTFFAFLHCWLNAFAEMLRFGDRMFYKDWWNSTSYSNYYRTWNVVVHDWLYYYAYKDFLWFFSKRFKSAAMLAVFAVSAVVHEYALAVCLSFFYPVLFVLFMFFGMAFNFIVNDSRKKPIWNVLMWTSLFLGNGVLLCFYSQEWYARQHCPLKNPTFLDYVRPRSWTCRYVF

[3] = target: T2, Sterol O-acyltransferase 1 (Homo sapiens) (UniProt P35610); test: (§1) Non-competitive inhibition of microsomal ACAT in human MDM using [14C]oleoyl-CoA as substrate assessed as formation of cholesteryl [14C]-oleate […]
T2 sequence (whole entry): T1 sequence (P35610 whole entry)

[4] = target: T1, Sterol O-acyltransferase 1; test: as §1
[5] = tested on: Peritoneal macrophage cell; test: (§2) Antihyperlipidemic activity in apoE-deficient mouse peritoneal macrophages assessed as inhibition of acetylated LDL-induced [3H]-cholesterol ester accumulation after 24 hrs by radioscanner analysis in presence of [3H]-oleate-conjugated BSA; type: functional, cell-based
Summary of the method: (§3)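 Peritoneal macrophages from apoE-deficient mice, cultured in DMEM with 10% pooled human serum, 37 °C, 5% CO2. [3H]CE accumulation after AcLDL loading was measured by the [3H]oleate/TLC method.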

[6] = as §2; type: functional, cell-based; conditions: Peritoneal macrophage cell; summary of the method: as §3
MDM [7] = test: Effect on ACAT expression in human MDM at 5 to 30 uM after 24 hrs by immunoblot analysis; type: functional
Summary of the method: (§4)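 HMDMs exposed 24 h to graded compound concentrations, solubilised in 1% Triton X-100, boiled in SDS sample buffer, then N-glycosidase-treated at 37 °C for 24 h. 10 μg protein run on 10% SDS-PAGE and immunoblotted for human ACAT-1, SR-A (E5) or SR-BI, with β-actin reprobe; band density quantified.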

[8] = Cytotoxicity against human MDM assessed as inhibition of acetylated LDL-induced [3H]-triglyceride synthesis at 50 uM after 24 hrs by radioscanner analysis in presence of [3H]-oleate-conjugated BSA
Summary of the method: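 HMDMs incubated 24 h with AcLDL 50 μg/mL and 0.1 mM [3H]oleate–BSA with or without compound; extracted lipids assayed for TG-[3H]oleate radioactivity.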

Mus musculus [9] = test: Antiatherosclerotic activity in apoE-deficient C57BL/6 mouse assessed as decrease in atherosclerotic lesion size in aortic sinus at 30 mg/kg/day administered through feeding measured after 80 days by oil red O/hematoxylin staining assay relative to control; type: functional; parameters: scale not given: the % may be the effect or the level left
CHO [10] = test: Antihyperlipidemic activity in CHO cells overexpressing human ACAT1 assessed as inhibition of [3H]-cholesterol ester accumulation after 24 hrs by radioscanner analysis in presence of [3H]-oleate-conjugated BSA; type: functional, cell-based; conditions: Cricetulus griseus
Summary of the method: (§5)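 CHO cells stably overexpressing human ACAT-1 or ACAT-2, grown in F-12 HAM with 10% FCS and G418 800 μg/mL. Incubated 24 h in medium with 10% FCS, 0.1 mM [3H]oleate–BSA and graded compound concentrations; no AcLDL. Lipids extracted, [3H]CE separated by TLC and counted by radioscanner.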

MDM [11] = test: Effect on scavenger receptor-A expression in human MDM at 5 to 30 uM after 24 hrs by immunoblot analysis; type: functional; summary of the method: as §4
[12] = (§6) Antihyperlipidemic activity in human MDM assessed as inhibition of acetylated LDL-induced [3H]-cholesterol ester accumulation after 24 hrs by radioscanner analysis in presence of [3H]-oleate-conjugated BSA; type: functional
Summary of the method: (§7)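 Human monocytes from healthy volunteer blood by Ficoll, adhered 1 h, differentiated 7 days in DMEM with 10% pooled human serum. Monolayers incubated 24 h with AcLDL 50 μg/mL plus 0.1 mM [3H]oleate–BSA with or without compound; lipids extracted, [3H]cholesteryl oleate separated by TLC and counted by radioscanner.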

MDM [13] = test: as §6; type: functional; summary of the method: as §7
Mus musculus [14] = test: Antiatherosclerotic activity in apoE-deficient C57BL/6 mouse assessed as decrease in total plasma cholesterol level at 30 mg/kg/day administered through feeding measured after 80 days relative to control; type: functional; parameters: scale not given: the % may be the effect or the level left
[15] = Cytotoxicity against human MDM assessed as cell viability at 50 uM after 24 hrs by WST-8 assay
Summary of the method: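 HMDMs seeded at 1×10^4 per well, treated with compound; viability read by WST-8 assay.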

CHO [16] = test: Antihyperlipidemic activity in CHO cells overexpressing human ACAT2 assessed as inhibition of [3H]-cholesterol ester accumulation after 24 hrs by radioscanner analysis in presence of [3H]-oleate-conjugated BSA; type: functional, cell-based; conditions: Cricetulus griseus; summary of the method: as §5
[17] = Cytotoxicity against human MDM assessed as change in cell morphology at 50 uM
MDM [18] = test: Effect on scavenger receptor-B1 expression in human MDM at 5 to 30 uM after 24 hrs by immunoblot analysis; type: functional; summary of the method: as §4
Mus musculus [19] = test: Antiatherosclerotic activity in apoE-deficient C57BL/6 mouse assessed as decrease in plasma triglyceride level at 30 mg/kg/day administered through feeding measured after 80 days relative to control; type: functional; parameters: scale not given: the % may be the effect or the level left
MDM [20] = test: Inhibition of endocytic [125I]-acetylated LDL uptake in human MDM at 50 uM after 5 hrs; type: functional
Summary of the method: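 Day-7 HMDMs in DMEM with 3% BSA, incubated 5 h at 37 °C with 125I-AcLDL (50 μg/mL, 600 cpm/ng) plus compound. Degradation was measured as TCA-soluble, AgNO3-cleared medium radioactivity. Cell-associated counts came from 0.1 M NaOH lysates after ice-cold PBS/1% BSA washes and were normalised to protein.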

Mus musculus [21] = species: Mus musculus; test: (§8) Inhibition of microsomal ACAT in apoE-deficient mouse peritoneal macrophage using [14C]oleoyl-CoA as substrate assessed as formation of cholesteryl [14C]-oleate […] by TLC analysis
[22] = as §8
[23] = target: T3, Sterol O-acyltransferase 2 (Homo sapiens, UniProt O75908); test: (§9) Non-competitive inhibition of human microsomal ACAT2 overexpressed in CHO cells using [14C]oleoyl-CoA as substrate assessed as formation of cholesteryl [14C]-oleate […]
T3 sequence (O75908 whole entry): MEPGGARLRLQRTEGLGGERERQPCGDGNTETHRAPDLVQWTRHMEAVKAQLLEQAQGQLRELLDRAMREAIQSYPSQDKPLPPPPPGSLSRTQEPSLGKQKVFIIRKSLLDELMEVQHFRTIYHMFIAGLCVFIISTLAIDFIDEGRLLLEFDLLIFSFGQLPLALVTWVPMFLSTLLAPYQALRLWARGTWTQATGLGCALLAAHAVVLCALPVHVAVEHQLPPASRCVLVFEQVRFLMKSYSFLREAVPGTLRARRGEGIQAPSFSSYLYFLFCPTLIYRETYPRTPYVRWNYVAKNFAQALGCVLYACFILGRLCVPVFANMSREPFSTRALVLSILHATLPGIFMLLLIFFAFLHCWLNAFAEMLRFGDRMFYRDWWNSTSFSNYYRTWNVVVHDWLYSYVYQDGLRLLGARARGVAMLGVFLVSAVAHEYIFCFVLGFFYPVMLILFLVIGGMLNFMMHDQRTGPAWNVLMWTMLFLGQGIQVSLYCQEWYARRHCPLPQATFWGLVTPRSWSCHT

[24] = target: T4, Sterol O-acyltransferase 2 (Homo sapiens) (UniProt O75908); test: as §9
T4 sequence (whole entry): T3 sequence (O75908 whole entry)

Mus musculus [25] = test: Antiatherosclerotic activity in apoE-deficient C57BL/6 mouse assessed as decrease in plasma LDL cholesterol level at 30 mg/kg/day administered through feeding measured after 80 days relative to control; type: functional; parameters: scale not given: the % may be the effect or the level left
Mus musculus [26] = test: Antiatherosclerotic activity in apoE-deficient C57BL/6 mouse assessed as decrease in plasma free cholesterol level at 30 mg/kg/day administered through feeding measured after 80 days relative to control; type: functional; parameters: scale not given: the % may be the effect or the level left
[27] = target: T2, Sterol O-acyltransferase 1 (Homo sapiens); test: (§10) Non-competitive inhibition of human microsomal ACAT1 overexpressed in CHO cells using [14C]oleoyl-CoA as substrate assessed as formation of cholesteryl [14C]-oleate […]
[28] = target: T1, Sterol O-acyltransferase 1; test: as §10
[29] = target: T3, Sterol O-acyltransferase 2; test: Inhibition of macrophage ACAT2 (unknown origin)
[30] = target: T1, Sterol O-acyltransferase 1; test: Inhibition of ACAT1 (unknown origin)
[31] = target: T3, Sterol O-acyltransferase 2; test: Inhibition of ACAT2 in human MDM assessed as inhibition of acetylated LDL-induced cholesterol ester accumulation after 1 hr by HPLC analysis
[32] = target: T1, Sterol O-acyltransferase 1
[33] = Inhibition of microsomal ACAT in cholesterol-fed JW rabbit intestine using [14C]oleoyl-CoA as substrate incubated for 5 mins prior to substrate addition measured after 5 to 10 mins by liquid scintillation counting analysis; type: microsomes, Oryctolagus cuniculus

SMILES: c1ccc2c(c1)[nH]c1cnccc12
- inhibition (MDM [1]): Active

SMILES: O[C@H]1/C=C/C[C@]2(O)C=C(c3nccc4c3[nH]c3ccccc34)[C@@H]3CCN(CCCC1)C[C@@]31C[C@@H]3/C=C\CCCCN3[C@H]12
- inhibition (MDM [1]): Active

SMILES: CCCCCCCCCN(CC(C)(C)C)C(=O)N[C@H]1CCCC[C@@H]1OC(=O)CCNC(=O)[C@@H]1OC(C)(C)OCC1(C)C
- IC50 [2]: 0.032 µM

SMILES: Oc1ccc2[nH]c3c(C4=C[C@@]5(O)CC/C=C\CCCCN6CCC4[C@]4(C[C@@H]7/C=C\CCCCN7[C@H]45)C6)nccc3c2c1 (some centres undefined)
- inhibition (MDM [1]): Active

SMILES: O=CC1=C[C@@]2(O)CC/C=C\CCCCN3CC[C@@H]1[C@]1(C[C@@H]4/C=C\CCCCN4[C@H]12)C3
- inhibition (MDM [1]): Active

SMILES: O[C@]12C=C(c3nccc4c3[nH]c3ccccc34)[C@@H]3CCN(CCCC/C=C\CC1)C[C@@]31C[C@@H]3/C=C\CCCCN3[C@H]12 [MANZAMINE A]
- inhibition [3]: Dose-dependent effect
- IC50 [4]: 6.4 µM
- inhibition [5]: Dose-dependent effect
- IC50 [6]: 6.2 µM
- Activity (MDM [7]): inactive
- Activity [8]: Toxic
- Activity (Mus musculus [9]): 45%
- inhibition (CHO [10]): Dose-dependent effect
- Activity (MDM [11]): inactive
- IC50 [12]: 4.1 µM
- inhibition (MDM [13]): Dose-dependent effect
- Activity (Mus musculus [14]): 40%
- inhibition (MDM [1]): Active
- Activity [15]: Toxic
- inhibition (CHO [16]): Dose-dependent effect
- Activity [17]: Toxic
- Activity (MDM [18]): inactive
- Activity (Mus musculus [19]): 50%
- inhibition (MDM [20]): Active
- inhibition (Mus musculus [21]): Dose-dependent effect
- IC50 [22]: 5.8 µM
- IC50 [23]: 4.8 µM
- inhibition [24]: Dose-dependent effect
- Activity (Mus musculus [25]): 40%
- Activity (Mus musculus [26]): 20%
- inhibition [27]: Dose-dependent effect
- IC50 [28]: 6.2 µM

SMILES: CCCCCCCCN1CCc2c(C)c(CC(=O)O)c(C)c(NC(=O)C(C)(C)C)c21 [PACTIMIBE]
- IC50 [29]: 3 µM
- IC50 [30]: 4.9 µM

SMILES: O=C1CCCN2[C@@H]3[C@@]45CN6CCCC/C=C\CC[C@@]3(C=C(c3nccc7c3[nH]c3ccccc37)[C@@H]4CC6)O[C@]2(CC1)C5
- inhibition (MDM [1]): Active

SMILES: Oc1cccc2c1[nH]c1c(C3=C[C@@]4(O)CC/C=C\CCCCN5CC[C@@H]3[C@]3(CC6/C=C\CCCCN6[C@H]34)C5)nccc12 (some centres undefined)
- inhibition (MDM [1]): Active

SMILES: CC(C)c1cc(C(C)C)c(CC(=O)NS(=O)(=O)Oc2c(C(C)C)cccc2C(C)C)c(C(C)C)c1 [AVASIMIBE]
- IC50 [31]: 9.2 µM
- IC50 [32]: 23.5 µM

SMILES: CN(C)c1ccc(NC(=O)N(C[C@H]2CC[C@H](CN(C(=O)Nc3ccc(N(C)C)cc3)C3CCCCC3)CC2)C2CCCCC2)cc1
- IC50 [33]: 0.0076 µM
